# Measured values from different studies.
# Each line is one published result; the experiments were not run side by side.
# Effect on: metabolic stability
SMILES,host,medium,tested at,time,pH,quantity,result
CS(=O)(=O)c1ccc(-c2cnc(N)c(-c3ccc(C(F)(F)F)nc3)c2)cc1,male rat,liver microsomes,1 µM,,,microsomal CLint,< 11.6 µL/min/mg
CC(C)N1Cc2cc(C(F)(F)F)ncc2C2=CN=C(NCc3c(F)ccc4c3CCO4)N3C=NC(C1=O)C23 (stereo not drawn),rat,liver microsomes,100 µM,30 min,,scaled CLint,18.9 mL/min/kg
COc1ccc(-c2nc3ccccn3c2N(C)c2ccc(F)cc2)nc1,rat,hepatocytes,,,,hepatocyte CLint,> 300 µL/min/10⁶ cells
O=C(Nc1ccc(N2C(=O)c3cccc(Cl)c3C2=O)c(Cl)c1)c1ncccc1Cl,rat,liver microsomes,1 µM,,pH 7.4,scaled CLint,39.9 mL/min/kg
CC(F)(F)CN1Cc2cc(C(F)(F)F)ncc2C2=CN=C(NCc3c(F)ccc4c3CCO4)N3C=NC(C1=O)C23 (stereo not drawn),rat,liver microsomes,100 µM,30 min,,scaled CLint,16.6 mL/min/kg
CC(=O)c1cccc(OCc2cc(C(=O)N(C)[C@@H](C)c3ccccn3)no2)c1,rat,liver microsomes,,,,scaled CLint,770 mL/min/kg
COc1ccc(-c2nc3ccc(OC)cn3c2N(C)c2ccc(F)cc2)nc1,rat,hepatocytes,,,,hepatocyte CLint,> 300 µL/min/10⁶ cells
CCOc1c(O)cc(Br)c2c1CN1CCc3cc(OCC(F)F)c(O)cc3[C@@H]1C2,rat,liver S9,2 µM,,pH 7.4,scaled CLint,902 mL/min/kg
Cc1cccnc1C(=O)Nc1ccc(N2C(=O)c3cccc(Cl)c3C2=O)c(Cl)c1,rat,liver microsomes,1 µM,,pH 7.4,scaled CLint,95.9 mL/min/kg
c1ccc(-c2nc3n(c2-c2ccncc2)CCC3)nc1,rat,hepatocytes,,,,hepatocyte CLint,4.8 µL/min/10⁶ cells
O=c1[nH]c(=S)n(Cc2ccc(Cl)cc2CNCC(F)(F)F)c2cc[nH]c12,rat,hepatocytes,,,,hepatocyte CLint,30 µL/min/10⁶ cells
C[C@H](C(=O)NC1Cc2ccccc2C1)c1ccccc1,rat,liver microsomes,1 µM,,,microsomal CLint,> 200 µL/min/mg
COc1ccc(-c2nc3ccc(OC)cn3c2Nc2ccc(F)cc2)nc1,rat,hepatocytes,,,,hepatocyte CLint,76 µL/min/10⁶ cells
C[C@H](C(=O)NC1Cc2ccccc2C1)c1ccc(F)cc1,rat,liver microsomes,1 µM,,,microsomal CLint,> 200 µL/min/mg
O=c1ccc2ccc(O)cc2o1,rat,liver S9,2 µM,,pH 7.4,scaled CLint,787 mL/min/kg
